CHRM5 PAM: human M5 muscarinic receptor positive allosteric modulators, primary screen, CHO-K1 cells, Fluo-8 calcium fluorescence; activation, % at 3 µM; AID 624038, 2012; 360,000 compounds, 0.3% hits; CHO-K1 hM5, ACh EC20 PAM; 0% = ACh EC20, 100% = ACh EC100; Muscarinic acetylcholine receptor M5 (Homo sapiens), P08912;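 active = activation above the run cutoff, the mean activation of all test compounds plus 3 SD, cut at about 18% in these data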
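system = human M5 receptor in CHO-K1 cells | compound = one concentration, 3 µM final (nominal) | schedule = Post-acetylcholine fluorescence recording 140 s | signal = Fluo-8 calcium dye fluorescence, kinetic read | benchmarks = low control EC20 acetylcholine (0%), high control EC100 acetylcholine (100%) | repeats = singlicate, one well per test compound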
CHRM4 agonist: human M4 muscarinic receptor agonists, primary screen, CHO-K1 cells, Fluo-8 calcium fluorescence | activation, % at 3 µM | Muscarinic acetylcholine receptor M4 (Homo sapiens), P08173 | AID 624127, 2012 | CHO-K1 hM4/Gqi5; vehicle 0%, full acetylcholine response 100% | 360,000 compounds, 0.14% hits;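 active = activation above the run mean over all test wells plus 3 SD, cut at about 32% in these data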;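 also: peak over basal fluorescence ratio per well then scaled between controls; 0% = DMSO wells and 100% = acetylcholine at EC100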
Target sequence (P08173 whole entry, looked up): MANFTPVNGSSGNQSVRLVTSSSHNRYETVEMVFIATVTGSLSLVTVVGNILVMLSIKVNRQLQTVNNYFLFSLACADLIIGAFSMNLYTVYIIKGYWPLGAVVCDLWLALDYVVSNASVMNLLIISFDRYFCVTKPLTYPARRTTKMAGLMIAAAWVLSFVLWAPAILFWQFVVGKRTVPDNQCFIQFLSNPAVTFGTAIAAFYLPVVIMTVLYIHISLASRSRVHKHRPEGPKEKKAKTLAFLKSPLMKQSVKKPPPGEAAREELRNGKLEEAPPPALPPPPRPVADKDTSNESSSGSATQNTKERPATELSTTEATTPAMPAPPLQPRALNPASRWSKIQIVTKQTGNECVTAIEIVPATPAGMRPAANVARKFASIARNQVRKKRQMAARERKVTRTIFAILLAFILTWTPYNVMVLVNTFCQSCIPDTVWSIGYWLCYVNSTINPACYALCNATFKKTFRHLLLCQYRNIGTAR
CHRM4 PAM: human M4 muscarinic receptor positive allosteric modulators, primary screen, CHO-K1 cells, Fluo-8 calcium fluorescence; Muscarinic acetylcholine receptor M4 (Homo sapiens), P08173; CHO-K1 hM4/Gqi5, ACh EC20; 0% = ACh EC20, 100% = maximal ACh; activation, % at 3 µM; 360,000 compounds, 0.4% hits; AID 624126, 2012;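 active = activation above its plate's cutoff, the mean activation of sample wells plus 3 SD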
CHRM5 antagonist: human M5 muscarinic receptor antagonists, primary screen, CHO cells, Fluo-8 calcium fluorescence; AID 624040, 2012; CHO-hM5 cells, ACh EC80; 360,000 compounds, 0.59% hits; inhibition, % at 3 µM;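 active = inhibition above a per-plate cutoff, the mean of that plate's test compounds plus 3 SD, cut at about 27% in these data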;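 also: 0% = acetylcholine EC80 with DMSO and 100% = DMSO without agonist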
CHRM4 antagonist: human M4 muscarinic receptor antagonists, primary screen, CHO cells, Fluo-8 calcium fluorescence | Muscarinic acetylcholine receptor M4 (Homo sapiens), P08173 | CHO-hM4 cells, ACh EC80 | inhibition, % at 3 µM | 360,000 compounds, 0.73% hits | AID 624125, 2012;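 active = inhibition above its plate's cutoff, the mean inhibition of sample wells plus 3 SD, cut at about 27% in these data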;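 also: 0% = acetylcholine EC80 with DMSO and 100% = DMSO without agonist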
CHRM5 agonist: human M5 muscarinic receptor agonists, primary screen, CHO-K1 cells, Fluo-8 calcium fluorescence; Muscarinic acetylcholine receptor M5 (Homo sapiens), P08912; CHO-K1 hM5 cells; 0% DMSO wells, 100% maximal acetylcholine response; activation, % at 3 µM; 360,000 compounds, 0.19% hits;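 active = activation above the run's mean over test compounds plus 3 SD, cut at about 23% in these data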;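 also: signal is peak over basal fluorescence ratio across the kinetic read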
Active calls of the source: *. Hits are enriched below; roughly 1.8% of the tested compounds scored in any of these assays.

SMILES | CHRM5 PAM | CHRM4 agonist | CHRM4 PAM | CHRM5 antagonist | CHRM4 antagonist | CHRM5 agonist
CCc1ccc(NC(=O)c2nc(S(=O)(=O)Cc3ccccc3)ncc2Cl)cc1 | -8 | 3 | -12 | 20 | 68* | -6
CN(C)CC(c1ccccc1)c1ccccc1 | -6 | 0 | -2 | 14 | 3 | -19
Cc1ccc2nc(-c3ccc(NC(=O)C(C)Sc4nncs4)cc3)sc2c1 (configuration not stated) | -3 | 8 | 5 | 8 | 29* | 6
Fc1cccc(F)c1-n1c(CN2CCCC2)csc1=S | 1 | 21 | 9 | 2 | 68* | -7
COc1ccc(C2OC(CCc3ccccc3)CC3=C2C(=O)OC(C)(C)O3)cc1 (configuration not stated) | 0 | -1 | 7 | 3 | 0 | -3
C=CCSC1=C(C#N)C(c2ccccc2Cl)C(C(=O)c2cccs2)C(O)(C(F)(F)F)N1 (configuration not stated) | -18 | 11 | -8 | 27* | 1 | 0
O=C1CCCC(=NNC(=O)c2cc3ccccc3cc2O)C1 | -1 | 6 | 5 | -2 | 3 | 26*
COc1ccc(Cl)cc1NS(=O)(=O)c1cccc(C(=O)NC2CCN(Cc3ccccc3)CC2)c1 | -5 | 8 | -14 | 19 | 32* | 0
COc1ccc(C)cc1S(=O)(=O)N(CC(=O)O)c1ccccc1 | 3 | 1 | -1 | -4 | -4 | -1
C[C@@H]1COc2cccc(N3CCSCC3)c2S(=O)(=O)N1 | -1 | 1 | 13 | 1 | 1 | 2
CCc1c(-c2ccccc2F)ncn1Cc1cccc(-c2ccccc2)c1 | -17 | 11 | -15 | 11 | 19 | -1
CCCCCNCc1ccc(Cl)cc1 | -1 | 1 | 9 | 19 | -8 | -5
CN1CCC(Oc2ccc(Sc3ccccc3)cc2)CC1 | -10 | 12 | -17 | 17 | 34* | -4
Nc1[nH]n2c(=O)cc(-c3ccccc3)nc2c1N=Nc1ccccc1 | 0 | 0 | -1 | 11 | 14 | -2
O=C(NCc1ccc(C(F)(F)F)cc1)c1ccc(-c2cccnc2)c2ccoc12 | -2 | 2 | -7 | 3 | 3 | -1
CCCSc1ccc(-c2nn(-c3ccccc3)cc2/C=C(/C#N)C(=O)N2CCOCC2)cc1 | 44* | 0 | 11 | 24 | -8 | 0
CCOC(=O)C1=CCN(S(=O)(=O)c2ccccc2C)C1c1ccc(Cl)c(Cl)c1 (configuration not stated) | -7 | -1 | 4 | -10 | -22 | -5
COc1cccc(-c2ccc3c(c2)O[C@H](CN(C)C(=O)c2ccccc2F)[C@H](C)CN([C@H](C)CO)S3(=O)=O)c1 | -6 | 8 | 0 | -2 | -25 | 2
Cn1c(=O)c2[nH]c(-c3ccc(S(=O)(=O)O)cc3)nc2n(C)c1=O | -20 | 1 | -4 | -1 | -1 | 68*
COc1ccc(CC2=CC(=O)c3ccccc3C2=O)cc1 | 2 | 9 | -5 | 11 | 33* | 7
COc1cccc(CNC(=O)CCC2CCCN(c3cc(C)nc(N4CCCC4)n3)C2)c1 (configuration not stated) | 3 | 0 | -23 | 7 | 28* | -9
Cc1cc2c(cc1S(=O)(=O)N(C)c1ccccc1)n(C)c(=O)n2C | -4 | -2 | -17 | 8 | 99* | 3
COc1ccc(C2=Nc3ccccc3N(C(=O)c3ccncc3)C2C(=O)NC(C)(C)C)cc1 (configuration not stated) | -1 | 0 | 4 | -7 | -1 | 1
COc1ccc(C(=O)c2ccc(Br)cc2)cc1 | 0 | -1 | 6 | -7 | -6 | -1

Source: PubChem (The Scripps Research Institute Molecular Screening Center)
